Data from publication PMC4269301 (International journal of peptide research and therapeutics, 2014).
Square brackets hold non-standard residues; d marks the D form. Peptide text beside a SMILES is read from it. Nle = CCCC[C@H](N)C(=O)O

Experiments:
GRK5 [1] = target: T1, GRK5 (Homo sapiens, UniProt P34947); assay: GRK5 phosphorylation of light-activated rhodopsin; format: biochemical; settings: for % Inhibition (100 μM) of GRK5 phosphorylation of rhodopsin: 100 μM peptide, 0.5 μM light-activated rhodopsin, 100 μM ATP, 5 min; for inhibition at 100 µM: read-out: % Inhibition (100 μM) of GRK5 phosphorylation of rhodopsin; for Inhibition of GRK5 phosphorylation of rhodopsin: peptides 10, 30 and 100 μM, four or more experiments in duplicate
T1 sequence (P34947 whole entry): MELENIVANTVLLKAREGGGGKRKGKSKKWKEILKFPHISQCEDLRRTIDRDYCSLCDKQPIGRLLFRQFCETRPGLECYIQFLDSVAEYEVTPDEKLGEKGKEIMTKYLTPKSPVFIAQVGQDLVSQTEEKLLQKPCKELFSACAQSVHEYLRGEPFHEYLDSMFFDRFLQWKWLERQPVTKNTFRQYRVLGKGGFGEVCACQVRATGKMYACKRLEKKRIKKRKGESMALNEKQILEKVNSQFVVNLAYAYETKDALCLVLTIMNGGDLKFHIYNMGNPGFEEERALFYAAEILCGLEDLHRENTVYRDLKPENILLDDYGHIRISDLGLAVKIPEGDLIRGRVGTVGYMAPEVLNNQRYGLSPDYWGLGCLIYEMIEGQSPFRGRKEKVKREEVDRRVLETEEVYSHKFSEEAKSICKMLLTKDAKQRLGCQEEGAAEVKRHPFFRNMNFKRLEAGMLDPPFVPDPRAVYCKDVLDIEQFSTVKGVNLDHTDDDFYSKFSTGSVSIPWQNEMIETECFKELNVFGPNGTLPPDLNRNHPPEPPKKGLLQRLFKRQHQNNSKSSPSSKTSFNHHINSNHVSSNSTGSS

GRK2 [2] = target: T2, GRK2 (Homo sapiens, UniProt P25098, S670A); assay: GRK2 phosphorylation of light-activated rhodopsin; format: biochemical; settings: peptides 10, 30 and 100 μM; four or more experiments in duplicate
T2 sequence (P25098 1-689 S670A): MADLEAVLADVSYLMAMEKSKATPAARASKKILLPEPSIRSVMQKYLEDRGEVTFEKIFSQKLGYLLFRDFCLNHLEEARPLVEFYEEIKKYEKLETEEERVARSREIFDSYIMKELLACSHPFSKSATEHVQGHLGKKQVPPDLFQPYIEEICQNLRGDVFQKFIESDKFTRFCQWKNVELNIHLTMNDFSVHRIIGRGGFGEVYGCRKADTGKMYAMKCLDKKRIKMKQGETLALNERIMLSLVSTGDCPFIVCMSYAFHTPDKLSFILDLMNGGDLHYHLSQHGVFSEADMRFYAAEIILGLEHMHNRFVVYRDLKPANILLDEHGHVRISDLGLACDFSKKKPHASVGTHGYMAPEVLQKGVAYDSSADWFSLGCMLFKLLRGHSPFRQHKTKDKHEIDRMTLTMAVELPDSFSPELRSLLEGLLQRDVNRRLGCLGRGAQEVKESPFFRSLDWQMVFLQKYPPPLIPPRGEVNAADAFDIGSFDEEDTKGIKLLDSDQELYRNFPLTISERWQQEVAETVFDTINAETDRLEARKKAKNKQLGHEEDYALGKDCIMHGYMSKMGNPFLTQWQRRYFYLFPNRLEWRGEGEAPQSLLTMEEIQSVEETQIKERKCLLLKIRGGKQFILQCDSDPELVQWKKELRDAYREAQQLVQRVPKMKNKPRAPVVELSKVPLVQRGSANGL
Summary of the method: (§1)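 Light-activated (475 nm, 30 s) rhodopsin, 0.5 μM, from urea-stripped bovine ROS. Kinase was purified GRK2 (His₆, S670A, Sf9/baculovirus, Ni-IMAC) or N-terminal His₆ full-length human GRK6, at 10–100 nM. Buffer: 20 mM Tris pH 7.5, 10 mM MgCl₂, 1 mM EDTA, 100 μM [γ³²P]ATP; peptides in DMSO (2–4 %). Ran 5 min, then SDS-PAGE and autoradiography. ≥4 experiments in duplicate, % of control.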

GRK6 [3] = assay: GRK6 phosphorylation of light-activated rhodopsin; format: biochemical, human; settings: peptides 10, 30 and 100 μM; four or more experiments in duplicate
Summary of the method: as §1

GRK7 = target: T3, GRK7 (Homo sapiens, UniProt Q8WTQ7); assay: GRK7 phosphorylation of light-activated rhodopsin; format: biochemical; settings: peptides 10, 30 and 100 μM; four or more experiments in duplicate
T3 sequence (Q8WTQ7 1-553): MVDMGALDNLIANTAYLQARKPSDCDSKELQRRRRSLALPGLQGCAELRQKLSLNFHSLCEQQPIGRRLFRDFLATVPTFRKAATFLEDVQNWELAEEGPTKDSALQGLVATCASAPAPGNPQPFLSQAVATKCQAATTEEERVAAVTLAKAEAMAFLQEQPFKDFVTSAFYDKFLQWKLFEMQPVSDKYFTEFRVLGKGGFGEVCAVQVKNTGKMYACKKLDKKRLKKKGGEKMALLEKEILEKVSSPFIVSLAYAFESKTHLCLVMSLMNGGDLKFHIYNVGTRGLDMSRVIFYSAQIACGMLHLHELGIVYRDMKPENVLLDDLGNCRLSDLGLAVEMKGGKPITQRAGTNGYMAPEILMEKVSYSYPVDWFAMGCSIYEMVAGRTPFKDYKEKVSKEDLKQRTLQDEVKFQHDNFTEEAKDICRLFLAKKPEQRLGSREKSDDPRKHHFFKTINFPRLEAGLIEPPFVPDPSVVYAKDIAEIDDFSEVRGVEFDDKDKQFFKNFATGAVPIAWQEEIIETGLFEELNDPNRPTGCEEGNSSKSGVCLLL
Summary of the method: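 Substrate is urea-stripped bovine rod outer segment rhodopsin (0.5 μM in reaction buffer; 0.5–4 μM per legend), light-activated at 475 nm for 30 s. Peptides are dissolved in DMSO (2–4% final) and quantified by A280. Results are normalised to the no-peptide control as mean ± SEM.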

GRK2 [4] = target: T2, GRK2; assay: GRK2 phosphorylation of tubulin; format: biochemical; settings: for % inhibition of GRK2 phosphorylation of tubulin: 100 μM peptide, 100 nM GRK2, 60 min
Summary of the method: (§2)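 Bovine brain tubulin 500 nM with 100 nM GRK2 (His₆, S670A, Sf9-expressed) or human His₆-GRK5; 20 mM Tris pH 7.5, 1 mM EDTA, 10 mM MgCl₂, 5 μM DTT, 100 μM [γ³²P]ATP; 60 min, 30 °C. 12 % SDS-PAGE; ³²P-tubulin counted from excised bands or by autoradiogram densitometry. Mean ± SEM, ≥4 experiments in duplicate, % of control; one-way ANOVA.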

GRK5 [5] = target: T1, GRK5; assay: GRK5 phosphorylation of tubulin; format: biochemical; settings: for % inhibition of GRK5 phosphorylation of tubulin: 100 μM peptide, 100 nM GRK5, 60 min
Summary of the method: as §2

GRK6 [6] = settings: ref previous study of the α9 peptide (Baameur et al. 2010); cited from earlier work

Compound | % Inhibition (100 μM) of GRK5 phosphorylation of rhodopsin (GRK5 [1]) [%] | IC50 (GRK5 [1]) [µM] | inhibition at 100 µM (GRK5 [1]) [%] | Inhibition of GRK5 phosphorylation of rhodopsin (GRK5 [1]) | Inhibition of GRK2 phosphorylation of rhodopsin (GRK2 [2]) | Inhibition of GRK6 phosphorylation of rhodopsin (GRK6 [3]) | Inhibition of GRK7 phosphorylation of rhodopsin (GRK7) | other results
Ac-S[Nle]FFDRFLQWK-NH2 [Peptide T4] | 72 | – | – | – | – | – | – | –
CCCC[C@H](NC(=O)[C@H](CO)NC(C)=O)C(=O)N[C@@H](Cc1ccccc1)C(=O)N[C@@H](Cc1ccccc1)C(=O)N[C@@H](CC(=O)O)C(=O)N[C@@H](CCCNC(=N)N)C(=O)N[C@@H](Cc1ccccc1)C(=O)N[C@@H](CC(C)C)C(=O)N[C@@H](CCC(N)=O)C(=O)N[C@@H](Cc1c[nH]c2ccccc12)C(=O)N[C@@H](CCCCN)C(=O)N[C@@H](Cc1c[nH]c2ccccc12)C(=O)N[C@@H](CC(C)C)C(N)=O [Peptide T2] (Ac-S[Nle]FFDRFLQWKWL-NH2) | – | 5.2 ± 2 | 98 | – | – | – | – | –
Ac-S[Nle]AFDRFLQWKWLER-NH2 [Peptide F166A] | 42 | – | – | – | – | – | – | –
CCCC[C@H](NC(=O)[C@H](CO)NC(C)=O)C(=O)N[C@@H](Cc1ccccc1)C(=O)N[C@@H](Cc1ccccc1)C(=O)N[C@@H](CC(=O)O)C(=O)N[C@@H](CCCNC(=N)N)C(=O)N[C@@H](Cc1ccccc1)C(=O)N[C@@H](CC(C)C)C(=O)N[C@@H](CCC(N)=O)C(=O)N[C@@H](Cc1c[nH]c2ccccc12)C(=O)N[C@@H](CCCCN)C(=O)N[C@@H](Cc1c[nH]c2ccccc12)C(N)=O [Peptide T3] (Ac-S[Nle]FFDRFLQWKW-NH2) | – | 6.1 ± 4.4 | 97 | – | – | – | – | –
CCCC[C@H](NC(=O)[C@H](CO)NC(C)=O)C(=O)N[C@@H](Cc1ccccc1)C(=O)N[C@@H](Cc1ccccc1)C(=O)N[C@@H](CC(=O)O)C(=O)N[C@@H](C)C(=O)N[C@@H](Cc1ccccc1)C(=O)N[C@@H](CC(C)C)C(=O)N[C@@H](CCC(N)=O)C(=O)N[C@@H](Cc1c[nH]c2ccccc12)C(=O)N[C@@H](CCCCN)C(=O)N[C@@H](Cc1c[nH]c2ccccc12)C(=O)N[C@@H](CC(C)C)C(=O)N[C@@H](CCC(=O)O)C(=O)N[C@@H](CCCNC(=N)N)C(N)=O [Peptide R169A] (Ac-S[Nle]FFDAFLQWKWLER-NH2) | – | 7.2 ± 4.8 | 98 | inhibited | less inhibition | inhibited | inhibited | IC50 (GRK2 [4]): ~30 µM; % inhibition of GRK2 phosphorylation of tubulin (GRK2 [4]; 0.5 μM tubulin, 30 °C): 60–80%; IC50 (GRK5 [5]): ~30 µM; % inhibition of GRK5 phosphorylation of tubulin (GRK5 [5]; 0.5 μM tubulin, 30 °C): 60–80%
Ac-ILENLKDCGLF-NH2 [TCT, reference compound] | – | ~10 | – | showed inhibition | relatively inactive | showed inhibition | showed inhibition | Effect on GRK2 phosphorylation of tubulin, basal activity (GRK2 [4]; 0.5 μM tubulin, 60 min, 30 °C): no significant effect; Effect on GRK5 phosphorylation of tubulin, basal activity (GRK5 [5]; 0.5 μM tubulin, 60 min, 30 °C): no significant effect
Ac-S[Nle]FFDRFLQAKWLER-NH2 [Peptide W173A] | ~26 | – | – | – | – | – | – | –
Ac-PIGRLLFRQFC-NH2 [α3] | – | – | – | inhibited | inhibited | little activity | inhibited | IC50 (GRK2 [4]): ~30 µM; % inhibition of GRK2 phosphorylation of tubulin (GRK2 [4]; 0.5 μM tubulin, 30 °C): 60–80%; IC50 (GRK5 [5]): ~30 µM; % inhibition of GRK5 phosphorylation of tubulin (GRK5 [5]; 0.5 μM tubulin, 30 °C): 60–80%
CCCC[C@H](NC(=O)[C@H](CO)NC(C)=O)C(=O)N[C@@H](Cc1ccccc1)C(=O)N[C@@H](Cc1ccccc1)C(=O)N[C@@H](CC(=O)O)C(=O)N[C@@H](CCCNC(=N)N)C(=O)N[C@@H](Cc1ccccc1)C(=O)N[C@@H](CC(C)C)C(=O)N[C@@H](CCC(N)=O)C(=O)N[C@@H](Cc1c[nH]c2ccccc12)C(=O)N[C@@H](CCCCN)C(=O)N[C@@H](Cc1c[nH]c2ccccc12)C(=O)N[C@@H](CC(C)C)C(=O)N[C@@H](CCC(=O)O)C(=O)N[C@@H](CCCNC(=N)N)C(N)=O [α9 (164–178)] (Ac-S[Nle]FFDRFLQWKWLER-NH2) | – | 15.9 ± 4.3 | 89 | – | – | – | – | Inhibition of GRK6 (previous study) (GRK6 [6]): no inhibition
